Bioassay records deposited in PubChem BioAssay by several laboratories.
Only a selection was taken, and hits are over-represented in it overall.
Diaphorase act: diaphorase activation or chemical reduction counter-screen | 190,000 compounds, 0.005% hits | Diaphorase/resazurin coupled assay, resorufin fluorescence, 16 min; stronger effect = higher value; 1 = vehicle wells, 0 = NADH-free wells | activation factor at 20 µM | AID 1229;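 active = diaphorase activity raised at least twofold by the compound at 20 µM; inactive = activation factor below 2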
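Measured by – red resorufin fluorescence at 544/590 nm excitation/emission · Test system – Clostridium kluyveri diaphorase, purified enzyme · Incubation – reaction time 16 min, room temperature · Buffer or medium – 50 mM HEPES pH 7.4 with 4.542 mM MgCl2, 0.005% Tween 20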
Redox H2O2 prof: compounds producing H2O2 with reducing agent – biochemical, NIH compound library profiling, artefact control for MLSCN library redox annotation, primary screen; 200,000 compounds, 0.03% hits; AID 878; DTT-dependent redox cycling H2O2, phenol red/HRP absorbance; 100% = 100 µM peroxide control, 0% = buffer; activation, % at 10 µM;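 active = activation of at least 50% relative to the plate's high and low controls in the primary single-dose screen; inactive = activation below 50%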;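 also: compound incubated with DTT at 0.8 mM final as the reducing agent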
Diaphorase inh: diaphorase inhibition or chemical oxidation counter-screen | diaphorase resazurin-to-resorufin fluorescence, NADH, 16 min; bacterial (C. kluyveri) enzyme, not human | inhibition, % at 20 µM | 190,000 compounds, 0.69% hits | AID 1217;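 active = primary screen inhibition at 20 µM above a set limit, cut at about 50% in these data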
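material = Clostridium kluyveri diaphorase enzyme | amount = 0.14 U/mL diaphorase, enzyme working solution | schedule = incubation 16 min, room temperature | detection = fluorescence of resorufin formed from resazurin, Ex 544/Em 590 nm | benchmarks = positive control minus NADH, DMSO neutral control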
G6PDH CS: counter-screen for G6PDH assay hits: L. mesenteroides G6PDH inhibition; Purified L. mesenteroides G6PDH, diaphorase/resazurin coupled fluorescence, 45 min; 200,000 compounds, 0.12% hits; inhibition, % at 5 µM
PfGluPho inh: PfG6PD (Plasmodium falciparum) enzyme inhibition | PfGluPho enzyme, NADPH resazurin-diaphorase fluorescence | inhibition, % at 20 µM | 350,000 compounds, 0.78% hits | AID 504690;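 active = inhibition reaching at least a set limit at 20 µM in the primary screen, cut at about 59% in these data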
Lmaj promast: reduces viability of Leishmania major promastigotes. AID 1063. 200,000 compounds, 9% hits. inhibition, % at 10 µM. resazurin fluorescence viability;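 also: promastigotes grown with compound for 44 hours at 28 °C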
Of the large screens only hits and unclear results are named; the others gave an inactive call. Rule as the data show it, unless noted: active = inhibition above about 50%; inactive = the rest.

CCC(C)n1c(SCC(=O)NC(=O)Nc2ccc3c(c2)OCCO3)nc2ccccc2c1=O (stereo not given)	Lmaj promast 86
COc1ccc(N2CCC(CNC(=S)Nc3cccc(OC)c3)C2)cc1 (stereo not given)	Lmaj promast 60.1 (no result: PfGluPho inh)
C/C(=N\NC(=O)c1nnn(-c2nonc2N)c1C(C)C)c1ccc2ccccc2c1	none (no result: Diaphorase act, Redox H2O2 prof, Diaphorase inh, G6PDH CS, Lmaj promast)
Cc1cccc(C(CC(=O)NCc2ccco2)c2ccccc2)c1O (stereo not given)	none
COc1ccc(/C=N/n2c(C3CCCCC3)n[nH]c2=S)c(OC)c1	none (no result: Diaphorase act, Redox H2O2 prof, Diaphorase inh, G6PDH CS, Lmaj promast)
CCOc1ccc(-c2cn(-c3ccc(OC)cc3)c(SC)n2)cc1	Lmaj promast 51.4
COc1ccccc1C(=O)NC(CCSC)C(=O)NCC(c1cccs1)N1CCOCC1 (stereo not given)	none (no result: Diaphorase act, Redox H2O2 prof, Diaphorase inh, G6PDH CS, Lmaj promast)
COc1cc(NC(=O)CC(C)S(=O)(=O)c2ccc3c(c2)NC(=O)CO3)cc(OC)c1OC (stereo not given)	none (no result: Diaphorase act, Redox H2O2 prof, Diaphorase inh, G6PDH CS, Lmaj promast)
CN1C(=O)C(C(=O)NC(C)(C)C)C2c3ccccc3OC13CCCCC23 (stereo not given)	none
COC(=O)[C@@]1(Cc2ccc(OC)cc2)[C@H]2c3cc(C(=O)N(C)C)n(CCc4ccc(OC)c(Br)c4)c3C[C@H]2CN1C(=O)c1ccccc1	Lmaj promast 62.3 (no result: PfGluPho inh)
C=CCN(CC=C)S(=O)(=O)c1ccc2nc(NC(=O)C3CCCO3)sc2c1 (stereo not given)	Lmaj promast 68.0
CSCCC(NS(=O)(=O)/C=C/c1ccccc1)C(=O)O (stereo not given)	none
COc1cc(Cl)ccc1NC(=S)N(CCCN1CCOCC1)Cc1cn(C)c2ccccc12	Lmaj promast 89
O=C(Nc1nnc(SCc2ccc(F)cc2)s1)c1ccccn1	Lmaj promast 98.8
COc1ccc(C(=O)NC(Nc2ccc(C)cc2)C(Cl)(Cl)Cl)cc1 (stereo not given)	Lmaj promast 74.7
CCN(CC)c1ccc(N=Cc2ccc(N(CC)CC)cc2O)cc1	Lmaj promast 100
CC(C)[Si]1(C(C)C)OCC2OC(n3cnc4c(N)ncnc43)C(N)C2O[Si](C(C)C)(C(C)C)O1 (stereo not given)	none (no result: Diaphorase act, Redox H2O2 prof, Diaphorase inh, G6PDH CS, Lmaj promast)
Clc1ccc(Sc2oc(/C=N/n3cnnc3)cc2Br)cc1	Lmaj promast 71.0
CC(C)(C)CN1CCN(Cc2cccnc2)CC1CCO (stereo not given)	none (no result: Diaphorase act, Redox H2O2 prof, Diaphorase inh, G6PDH CS, Lmaj promast)
CCOC(=S)SCC(=O)Nc1ncc(C)s1	none (no result: Diaphorase act, Redox H2O2 prof, Diaphorase inh, G6PDH CS, Lmaj promast)
O=C(CN(c1cccc([N+](=O)[O-])c1)S(=O)(=O)c1ccccc1)NCc1ccccc1	Lmaj promast 96
COc1cnc(-c2ccccn2)nc1Oc1ccc(F)cc1F	none
CNC(=S)NCCN1CCOCC1	Lmaj promast 50.6
COc1ccc(S(=O)(=O)N2CCOCC2)cc1NC(=O)CN1CCCC1	none
O=C(Nc1ccc2ncccc2c1)c1cc(Cl)ccc1Cl	none
O=C(C1=C[C@H](c2ccc(C(F)(F)F)cc2)C[C@H](OCCCCO)O1)N1CCN(Cc2ccc3c(c2)OCO3)CC1	Lmaj promast 95
CCOC(=O)C1=C(Cc2ccc(Cl)cc2)C(=O)c2ccccc2C1=O	G6PDH CS 54.7, PfGluPho inh 94.5, Lmaj promast 91.2
COc1ccccc1NS(=O)(=O)c1cc(NC(=O)CNC(=O)c2cc(C)cc(C)c2)ccc1C	none
Cc1ccc(Nc2nnc(SCC(=O)N(C)C3CCS(=O)(=O)C3)s2)cc1 (stereo not given)	Lmaj promast 55.6
Cc1cccc(OCC(=O)Nc2ccc3c(c2)nc2n3CCOC2)c1	none (no result: Diaphorase act, Redox H2O2 prof, Diaphorase inh, G6PDH CS, Lmaj promast)
CCCOc1ccc(C(=O)Nc2ccc(S(=O)(=O)NC3=NCCCCC3)cc2)cc1	none (no result: Diaphorase act, Redox H2O2 prof, Diaphorase inh, G6PDH CS, Lmaj promast)
O=C(COC(=O)c1cc(Cl)ccc1[N+](=O)[O-])NCc1ccc(Cl)cc1Cl	Lmaj promast 62.2
CCCNC(=O)COc1coc(CN2CCN(c3ccc(F)cc3)CC2)cc1=O	none (no result: Diaphorase act, Redox H2O2 prof, Diaphorase inh, G6PDH CS, Lmaj promast)
Cc1cc(C)n(-c2ccc(C)c(Cl)c2)n1	none
C[C@@H]1CN([C@H](C)CO)C(=O)CCCn2nncc2CO[C@H]1CN(C)C(=O)Cc1ccccc1	none (no result: Diaphorase act, Redox H2O2 prof, Diaphorase inh, G6PDH CS, Lmaj promast)
CC(NC(=O)CCSc1nc(-c2ccc3c(c2)OCO3)cc(C(F)(F)F)n1)c1ccccc1 (stereo not given)	Lmaj promast 62
COc1ccc(C(c2c(C)[nH]n(C(N)=S)c2=O)C(C#N)C#N)cc1 (stereo not given)	Lmaj promast 94
COc1cc(C(=O)Nc2nnc(C)s2)c([N+](=O)[O-])cc1OC	none (no result: Diaphorase act, Redox H2O2 prof, Diaphorase inh, G6PDH CS, Lmaj promast)
COc1ccccc1Sc1nc(-c2ccccn2)ncc1OC	Lmaj promast 83
CCc1nc(Nc2ccncc2)c2oc3ccccc3c2n1	Lmaj promast 99.8
CC(C)n1c(CNC(=O)c2ccccc2F)nnc1SCC(=O)NC1CCCCC1	none (no result: Diaphorase act, Redox H2O2 prof, Diaphorase inh, G6PDH CS, Lmaj promast)
O=C(Cc1cccs1)Nc1cc(SCCO)cc([N+](=O)[O-])c1	none
Cc1nc2ccc(NC(=O)C3CCN(S(=O)(=O)c4cccs4)CC3)cc2s1	Lmaj promast 65.3
CC(=O)Nc1ccc(Nc2nc(C)c([N+](=O)[O-])c(Nc3ccccc3)n2)cc1	Lmaj promast 91.2
Cc1cc(C)n(-c2ccc(C(=O)OCC(=O)Nc3cc(Cl)ccc3[N+](=O)[O-])cc2)n1	Lmaj promast 59
O=C(OCc1ccc2c(c1)OCO2)c1cccc(S(=O)(=O)N2CCCCC2)c1	Lmaj promast 55.5
CC12CCC(C(=O)N(CSC(=S)N/N=C\c3ccccc3Cl)C1=O)C2(C)C (stereo not given)	none
CSc1ncc(CN2CCCC(C(=O)Nc3ccc(-c4ccco4)cc3)C2)cn1 (stereo not given)	none (no result: Diaphorase act, Redox H2O2 prof, Diaphorase inh, G6PDH CS, Lmaj promast)
Cc1onc(-c2ccccc2)c1CNS(=O)(=O)c1cccc(Br)c1	none (no result: Diaphorase act, Redox H2O2 prof, Diaphorase inh, G6PDH CS, Lmaj promast)
COc1ccc(C(=O)N2CCN(C3CCN(Cc4ccccc4)CC3)CC2)cc1OC	none
COC(=O)C1=CN(Cc2ccccc2)C=C(C(=O)OC)C1c1cc(F)ccc1F	none (no result: Diaphorase act, Redox H2O2 prof, Diaphorase inh, G6PDH CS, Lmaj promast)
CCN(CC)CCNC(=O)c1ccc(NC(=O)c2ccc(Cl)c(S(=O)(=O)Nc3ccccc3OC)c2)cc1	none (no result: PfGluPho inh)
COc1ccc(CN(Cc2cccnc2)C(=S)NCCc2ccccc2)cc1OC	Lmaj promast 100.2
O=C(N[C@H](Cc1cc(=O)[nH]c2ccccc12)C(=O)O)c1ccc(Cl)cc1	none (no result: Diaphorase act, Redox H2O2 prof, Diaphorase inh, G6PDH CS, Lmaj promast)
COc1ccc(NC(=O)N2CCCCC2c2cccnc2)cc1 (stereo not given)	Lmaj promast 85
Cc1nc2ccccc2c2oc(C(=O)N3CC(C)CC(C)C3)cc12 (stereo not given)	none (no result: Diaphorase act, Redox H2O2 prof, Diaphorase inh, G6PDH CS, Lmaj promast)
CNc1ccc(Br)cc(C(=O)/C=C/c2cc(OC)ccc2OC)c1=O	Lmaj promast 88.9
CCOc1cc2c(C#N)c(N3CCCCC3)nc(N)c2c(N)n1	Diaphorase inh 58
Cc1cc(C)c(OCCNC(=O)c2ccccc2Sc2ccccc2C#N)c(C)c1	Lmaj promast 99.5
CCN1CCN(c2nc3sc4c(c3c(=O)n2-c2ccc(OC)cc2)CCCCC4)CC1	Lmaj promast 98
S=C(NCCN1CCOCC1)Nc1ccc(Cl)cc1Cl	Lmaj promast 95.6
O=C(O)c1ccc(N/N=C/c2cc3cc4c(cc3nc2Cl)OCCO4)cc1	none (no result: Diaphorase act, Redox H2O2 prof, Diaphorase inh, G6PDH CS, Lmaj promast)
CCOC(=O)CC(NC(=O)Cc1ccccc1)c1ccccc1Cl (stereo not given)	none
Cc1nnc(SCc2cccc([N+](=O)[O-])c2)[nH]c1=O	none
